Each block holds one molecule with its values, some of them ahead of it. Square brackets hold non-standard residues; d marks the D form. Peptide text beside a SMILES is read from it. * marks the point of attachment. FITC = O=C1OC2(c3ccc(O)cc3Oc3cc(O)ccc32)c2ccc(NC(=S)*)cc21; βAla = NCCC(=O)O
Assays:
DU145 cells [1] = test: MTT proliferation assay, DU145; format: cell-based; settings: 72 h
In short: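 DU145 cells seeded at 1500 per well in RPMI 1640 with 5% FBS. After 24 h, medium changed and peptide added for 72 h. MTT added (1 mg/mL final) for 4 h, then formazan dissolved in 2-propanol–HCl. Metabolic activity normalised to vehicle (bidistilled water, 0.1% DMSO). IC50 from curve fitting; tabulated IC50 are means of five independent experiments.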

LNCaP cells [2] = test: MTT proliferation assay, LNCaP; format: cell-based; settings: 72 h
In short: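 LNCaP cells seeded at 2500 per well on poly-lysine-coated plates in RPMI 1640 with 10% FBS. Medium changed after 24 h, then peptide exposure for 72 h. MTT (1 mg/mL final) incubated 4 h; formazan dissolved in 2-propanol–HCl. Signal normalised to vehicle-treated cells (water, 0.1% DMSO).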

LNCaP cells [3] = test: Cell cycle analysis; format: cell-based; settings: 200 μM, 96 h
In short: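 LNCaP cells (4 × 10^5 per 10 cm dish) grown 24 h untreated, then given vehicle (0.1% DMSO) or 100 or 200 μM peptide in 10% FBS medium for 96 h, with medium changed every 24 h. Cells trypsinised, fixed in ice-cold ethanol (30 min, room temperature), and stained with propidium iodide plus RNaseA in HEPES pH 7.2 buffer. Flow cytometry: ≥10000 gated singlets. Phase percentages taken from living cells. Three experiments in duplicate; unpaired two-tailed t test.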

amino-peptidases = test: Stability of the peptide to amino-peptidases; format: in vitro ADME; settings: N-terminal Leu replaced by DLeu, versus ML-peptide; unpublished data
DU145 cells [4] = test: Cellular uptake of FITC peptides by FACS; format: cell-based; settings: for geometric mean of the distribution (GeoMean), range over both wash conditions: DU145, 10 μM FITC peptide, 1 h, FACS
In short: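 DU145 cells (4 × 10^5) incubated 1 h in serum-free RPMI with 10 μM FITC-labelled peptide, then pelleted. Pellets washed twice with 0.05% trypsin, 5 min at 37 °C, to strip membrane-bound label. Propidium iodide (10 μg/mL, 2 min) excluded membrane-damaged cells. At least 10000 events acquired per sample, excluding clumps and debris. Uptake reported as geometric mean fluorescence.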

[5] = biological target: T1, P6 Lys hexapeptide inhibitor; test: enzyme inhibition assay
T1 chain: KLRVKR

[6] = biological target: T2, P6 Arg hexapeptide inhibitor; test: enzyme inhibition assay
T2 chain: RLRVKR

PC7 prodomain prodomain = biological target: T3, PC7 prodomain prodomain (Homo sapiens, UniProt Q16549); test: enzyme inhibition assay
T3 chain: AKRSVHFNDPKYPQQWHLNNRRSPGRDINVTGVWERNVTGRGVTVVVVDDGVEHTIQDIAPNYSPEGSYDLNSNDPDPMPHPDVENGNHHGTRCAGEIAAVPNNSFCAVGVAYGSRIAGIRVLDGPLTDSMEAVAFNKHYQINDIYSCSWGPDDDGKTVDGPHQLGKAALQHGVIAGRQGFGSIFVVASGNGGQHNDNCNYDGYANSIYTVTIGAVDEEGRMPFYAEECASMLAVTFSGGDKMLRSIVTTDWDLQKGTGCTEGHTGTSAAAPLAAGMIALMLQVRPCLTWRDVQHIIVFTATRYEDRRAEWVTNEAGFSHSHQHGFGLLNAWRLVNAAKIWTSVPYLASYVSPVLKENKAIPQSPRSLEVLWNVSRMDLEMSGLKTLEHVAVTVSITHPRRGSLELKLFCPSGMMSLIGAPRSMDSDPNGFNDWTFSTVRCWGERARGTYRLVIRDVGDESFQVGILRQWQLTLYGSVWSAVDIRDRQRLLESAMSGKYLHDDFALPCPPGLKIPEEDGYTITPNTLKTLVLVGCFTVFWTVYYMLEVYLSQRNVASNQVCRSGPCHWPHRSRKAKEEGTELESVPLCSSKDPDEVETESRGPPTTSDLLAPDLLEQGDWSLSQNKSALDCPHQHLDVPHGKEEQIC

[7] = biological target: T4, P6 Leu hexapeptide inhibitor; test: enzyme inhibition assay
T4 chain: LLRVKR

Molecule: CC(=O)N[C@@H](CC(C)C)C(=O)N[C@@H](CC(C)C)C(=O)N[C@@H](CC(C)C)C(=O)N[C@@H](CC(C)C)C(=O)N[C@@H](CCCNC(=N)N)C(=O)N[C@H](C(=O)N[C@@H](CCCCN)C(=O)N[C@H](CCCNC(=N)N)C(N)=O)C(C)C [Ac-LLLLRVK[DArg]-NH2] (Ac-LLLLRVK[dR]-NH2)
inhibition of proliferation (DU145 cells [1]): poor proliferation inhibitor
inhibition of proliferation (LNCaP cells [2]): poor proliferation inhibitor

stability of the peptide to amino-peptidases (amino-peptidases): improved stability
Molecule: CC(=O)N[C@H](CC(C)C)C(=O)N[C@@H](CC(C)C)C(=O)N[C@@H](CC(C)C)C(=O)N[C@@H](CC(C)C)C(=O)N[C@@H](CCCNC(=N)N)C(=O)N[C@H](C(=O)N[C@@H](CCCCN)C(=O)N[C@@H](CCCNC(=N)N)C(N)=O)C(C)C [Ac-[DLeu]LLLRVKR-NH2]
increase in the G0/G1 population (LNCaP cells [3]): 10%

Molecule: CC(=O)N[C@@H](CCCNC(=N)N)C(=O)N[C@@H](C)C(=O)N[C@@H](CCCNC(=N)N)C(=O)N[C@@H](CCCNC(=N)N)C(=O)N[C@@H](CCCNC(=N)N)C(=O)N[C@@H](CCCCN)C(=O)N[C@@H](CCCCN)C(=O)N[C@@H](CCCNC(=N)N)C(=O)N[C@H](C(N)=O)[C@@H](C)O [reference compound]
inhibition of proliferation (DU145 cells [1]): no antiproliferative effects
inhibition of proliferation (LNCaP cells [2]): no antiproliferative effects

Molecule: FITC-C8-LLLLRVKR-NH2 ({FITC-C8}-LLLLRVKR-NH2)
geometric mean of the distribution (GeoMean), range over both wash conditions (DU145 cells [4]): 260.08–261.95
GeoMean compared to the control FITC-β-Ala-ML-peptide (DU145 cells [4]; DU145, FACS): 5 fold

Molecule: FITC-[β-Ala]-LLLLRVKR-NH2 ({FITC-βAla}-LLLLRVKR-NH2)
geometric mean of the distribution (GeoMean), range over both wash conditions (DU145 cells [4]): 48.90–52.82

Ki [5]: 37 nM
Ki [6]: 40 nM
Ki (PC7 prodomain prodomain): 0.34 nM
Ki [7]: 49 nM
B1: PACE4 (protein)
chain: QVRSDPQALYFNDPIWSNMWYLHCGDKNSRCRSEMNVQAAWKRGYTGKNVVVTILDDGIERNHPDLAPNYDSYASYDVNGNDYDPSPRYDASNENKHGTRCAGEVAASANNSYCIVGIAYNAKIGGIRMLDGDVTDVVEAKSLGIRPNYIDIYSASWGPDDDGKTVDGPGRLAKQAFEYGIKKGRQGLGSIFVWASGNGGREGDYCSCDGYTNSIYTISVSSATENGYKPWYLEECASTLATTYSSGAFYERKIVTTDLRQRCTDGHTGTSVSAPMVAGIIALALEANSQLTWRDVQHLLVKTSRPAHLKASDWKVNGAGHKVSHFYGFGLVDAEALVVEAKKWTAVPSQHMCVAASDKRPRSIPLVQVLRTTALTSACAEHSDQRVVYLEHVVVRTSISHPRRGDLQIYLVSPSGTKSQLLAKRLLDLSNEGFTNWEFMTVHCWGEKAEGQWTLEIQDLPSQVRNPEKQGKLKEWSLILYGTAEHPYHTFSAHQSRSRMLELSAPELEPPKAALSPSQVEVPEDEEDYTAQSTPGSANILQTSVCHPECGDKGCDGPNADQCLNCVHFSLGSVKTSRKCVSVCPLGYFGDTAARRCRRCHKGCETCSSRAATQCLSCRRGFYHHQEMNTCVTLCPAGFYADESQKNCLKCHPSCKKCVDEPEKCTVCKEGFSLARGSCIPDCEPGTYFDSELIRCGECHHTCGTCVGPGREECIHCAKNFHFHDWKCVPACGEGFYPEEMPGLPHKVCRRCDENCLSCAGSSRNCSRCKTGFTQLGTSCITNHTCSNADETFCEMVKSNRLCERKLFIQFCCRTCLLAG
